Tests used:
EMT6 = assay: In vitro cellular toxicity against murine mammary carcinoma EMT6 cell line after 4 hr of compound exposure; type: functional, cell-based; details: Mus musculus, EMT6, 4 h
Procedure, shortened: (§1)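 Cells exposed to drug for 4 h, then stained with sulforhodamine B 3 days later. IC50 interpolated as the concentration reducing cell density to 50% of same-plate controls. Values are the mean of 2-6 experiments.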

CHO-AA8 = assay: In vitro cellular toxicity against chinese hamster AA8 cell line after 4 hr of compound exposure; type: functional, cell-based; details: Cricetulus griseus, CHO-AA8, 4 h; procedure, shortened: as §1
SK-OV-3 [1] = assay: In vitro cellular toxicity against human ovarian carcinoma SKOV3 cell line after 4 hr of compound exposure; type: functional, cell-based; details: SK-OV-3, 4 h; procedure, shortened: as §1
UV4 = assay: In vitro cellular toxicity against chinese hamster UV4 cell line after 4 hr of compound exposure; type: functional, cell-based; details: Cricetulus griseus, UV4, 4 h; procedure, shortened: as §1
Nucleic Acid = assay: Tested for its ability to cross-link linearized plasmid DNA pcDNA3 following 18 hr of exposure at 37 degree celsius; type: functional
Procedure, shortened: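 EcoRI-linearized pcDNA3 plasmid (5400 bp), 3'-end labelled with α-32P-dATP by Klenow. 50 ng DNA incubated with drug (DMSO) in TE pH 7.5, 10 µL final volume, 18 h at 37 °C. Denatured with NaOH strand-separation buffer for 5-10 min, then run on 0.8% agarose gel. Double-stranded fraction quantified by phosphorimaging. At least five concentrations tested, 2-4 assays. C50 taken from a 3-parameter logistic fit capped at 100%.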

[2] = Ratio of LC50 values between the least sensitive and most sensitive human cancer cell lines; type: functional
Procedure, shortened: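 NCI 60-cell-line panel covering nine tissue types. LC50 is concentration producing 50% reduction in cells. Value is ratio of LC50 for least sensitive versus most sensitive line.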

[3] = tested on: Panel (Carcinoma cell lines); assay: In vitro drug concentration required for 50% inhibition of 60 different human cancer cell lines compared to controls; type: functional
SK-OV-3 [4] = assay: In vitro cytotoxicity against human tumor SKOV3 cell line was measured as concentration to reduce [3H]thymidine uptake to 50% of that of the controls; type: functional, cell-based; details: SK-OV-3, 5 days
Procedure, shortened: (§2)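 Cell suspensions exposed to drug continuously for 5 days. [3H]thymidine (0.25 µCi/mL, 0.1 µM) plus 5-fluoro-2'-deoxyuridine (0.1 µM) added 4 h before termination. Pronase 2 mg/mL in 4 mM Na4EDTA released adherent cells before aspiration and filtration. IC50 interpolated against same-plate controls. Mean of 2-3 experiments, some single determinations.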

Mus musculus [5] = assay: In vivo maximum tolerated dose for single intraperitoneal injection in non tumor-bearing C3H/HeN mice; type: functional
Procedure, shortened: (§3)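 Female non-tumour-bearing C3H/HeN mice received a single ip or iv injection in 100% DMSO at 0.001 mL/g. Doses stepped in 1.33-fold increments on a fixed scale, with 60-day observation. MTD defined as highest dose giving no deaths in a group of 6 and ≤15% mean body weight loss on day 4. Ratio is iv MTD over ip MTD.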

Mus musculus [6] = assay: Average time for WiDr tumor xenograft to reach a diameter of 17 mm following single intravenous injection at day 0 where tumor diameter was 8 mm in mice; type: functional
Procedure, shortened: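 Subcutaneous flank implant of WiDr cells (10^7 cells/mouse) in female CD-1 nude mice. Randomised at mean tumour diameter 8 mm (5-11 mice/group). Single iv dose at predetermined MTD, formulated in 100% DMSO at 0.001 mL/g, on day 0. Calipers used until mean diameter reached 17 mm, then culled. Values are average days to end point; ANOVA with Dunnett's test.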

SiHa = assay: In vitro cytotoxicity against human tumor SiHa cell line was measured as concentration to reduce [3H]thymidine uptake to 50% of that of the controls; type: functional, cell-based; procedure, shortened: as §2
COLO 205 = assay: In vitro cytotoxicity against human tumor COLO 205 cell line was measured as concentration to reduce [3H]thymidine uptake to 50% of that of the controls; type: functional, cell-based; details: COLO 205, 5 days; procedure, shortened: as §2
[7] = Ratio of maximum tolerated dose of intravenous to intraperitoneal injection in mice; type: functional; procedure, shortened: as §3
HT-29 = assay: In vitro cytotoxicity against human tumor HT-29 cell line was measured as concentration to reduce [3H]thymidine uptake to 50% of that of the controls; type: functional, cell-based; details: HT-29, 5 days; procedure, shortened: as §2
WiDr = assay: In vitro cytotoxicity against human tumor WiDr cell line was measured as concentration to reduce [3H]thymidine uptake to 50% of that of the controls; type: functional, cell-based; procedure, shortened: as §2
Mus musculus [8] = assay: In vivo maximum tolerated dose for single intravenous injection in non-tumor-bearing C3H/HeN mice; type: functional; procedure, shortened: as §3

Row | SMILES | IC50 (EMT6) | IC50 (CHO-AA8) | IC50 (SK-OV-3 [1]) | IC50 (UV4) | C50 (Nucleic Acid) | Ratio [2] | GI50 [3] | IC50 (SK-OV-3 [4]) | MTD (Mus musculus [5]) | Time (Mus musculus [6]) | IC50 (SiHa) | IC50 (COLO 205) | MTD ratio [7] | IC50 (HT-29) | IC50 (WiDr) | MTD (Mus musculus [8])
1 | CC(=O)N1C[C@@H](CCl)c2c1cc(O)c1ccccc21 | 280 nM | 210 nM | 360 nM | 59 nM |  |  |  |  |  |  |  |  |  |  |  | 
2 | COc1cc2c(cc1OCCCCC(=O)N1C[C@H](CCl)c3c1cc(O)c1ccccc31)N=CC1CCCN1C2=O (single isomer, unassigned) | 12 nM | 40 nM | 35 nM | 14 nM | 1.05 µM | 190 | 130 nM |  |  |  |  |  |  |  |  | 
3 | COc1cc2c(cc1OCCCCC(=O)N1C[C@@H](CCl)c3c1cc(O)c1ccccc31)N=C[C@@H]1CCCN1C2=O | 3.1 nM | 11 nM | 11 nM | 5.9 nM | 0.56 µM | 160 | 79 nM |  |  |  |  |  |  |  |  | 
4 | COc1cc2c(cc1OCCC(=O)N1C[C@H](CCl)c3c1cc(O)c1ccccc31)N=CC1CCCN1C2=O (single isomer, unassigned) | 300 nM | 1600 nM | 960 nM | 860 nM | 7.9 µM | 35 | 3200 nM |  |  |  |  |  |  |  |  | 
5 | COc1cc2c(cc1OCCC(=O)N1C[C@@H](CCl)c3c1cc(O)c1ccccc31)N=C[C@@H]1CCCN1C2=O | 51 nM | 240 nM | 200 nM | 160 nM | 5 µM | 50 | 500 nM |  |  |  |  |  |  |  |  | 
6 | COc1cc2c(cc1OCCCCCC(=O)N1CC(C)c3c1cc(O)c1ccccc31)N=C[C@@H]1CCCN1C2=O (stereo partly drawn) | 840 nM | 4500 nM | 2100 nM | 2500 nM |  |  |  |  |  |  |  |  |  |  |  | 
7 | COc1cc2c(cc1OCCCOc1cc3c(cc1OC)C(=O)N1CCC[C@H]1C=N3)N=C[C@@H]1CCCN1C2=O [DSB-120] | 23 nM | 340 nM | 140 nM | 86 nM | 0.029 µM |  |  | 6.3 nM | 1 µM/kg | 22.8 days | 7.3 nM | 7 nM | 4.21 | 8.7 nM | 10 nM | 4.21 µM/kg
8 | COc1cc2c(cc1OCCCC(=O)N1C[C@H](CCl)c3c1cc(O)c1ccccc31)N=CC1CCCN1C2=O (single isomer, unassigned) | 0.3 nM | 4 nM | 1.9 nM | 0.83 nM | 0.025 µM | 3200 | 13 nM |  |  |  |  |  |  |  |  | 
9 | COc1cc2c(cc1OCCCCCC(=O)N1C[C@@H](CCl)c3c1cc(O)c1ccccc31)N=C[C@@H]1CCCN1C2=O | 0.0078 nM | 0.054 nM | 0.032 nM | 0.023 nM | 0.022 µM | >10000 | < 10 nM | 0.0033 nM | 0.0178 µM/kg | 40.8 days | 0.0028 nM | 0.0035 nM | 10 | 0.0027 nM | 0.0039 nM | 0.178 µM/kg
10 | COc1cc2c(cc1OCCCCCC(=O)N1C[C@@H](CCl)c3c1cc(O)c1ccccc31)NC(=O)[C@@H]1CCCN1C2=O | 3.2 nM | 29 nM | 6.2 nM | 13 nM |  |  |  |  |  |  |  |  |  |  |  | 
11 | COc1cc2c(cc1OCCCC(=O)N1C[C@@H](CCl)c3c1cc(O)c1ccccc31)N=C[C@@H]1CCCN1C2=O | 0.03 nM | 0.13 nM | 0.14 nM | 0.074 nM | 0.017 µM | >10000 | < 10 nM | 0.021 nM | 0.00316 µM/kg | 26 days | 0.012 nM | 0.037 nM | 100 | 0.021 nM | 0.014 nM | 0.316 µM/kg
12 | COc1cc2cc(C(=O)N3C[C@@H](CCl)c4c3cc(O)c3ccccc43)[nH]c2c(OC)c1OC | 0.13 nM | 0.21 nM | 0.29 nM | 0.09 nM |  |  |  |  |  |  |  |  |  |  |  | 
13 | CC(=O)N1C[C@H](CCl)c2c1cc(O)c1ccccc21 | 12000 nM | 14000 nM | 14000 nM | 1800 nM |  |  |  |  |  |  |  |  |  |  |  | 
14 | COc1cc2c(cc1O)N=C[C@@H]1CCCN1C2=O | 1100 nM | 2000 nM | 1900 nM | 1500 nM |  |  |  |  |  |  |  |  |  |  |  | 
15 | COc1cc2c(cc1OCC(=O)N1C[C@H](CCl)c3c1cc(O)c1ccccc31)N=CC1CCCN1C2=O (single isomer, unassigned) | 5 nM | 48 nM | 16 nM | 6.1 nM | 1.21 µM | 200 | 91 nM |  |  |  |  |  |  |  |  | 
16 | COc1cc2c(cc1OCCCCCC(=O)N1C[C@H](CCl)c3c1cc(O)c1ccccc31)N=CC1CCCN1C2=O (single isomer, unassigned) | 0.56 nM | 4.2 nM | 3 nM | 1.5 nM | 0.13 µM | 2400 | 18 nM | 0.2 nM | 0.75 µM/kg | 24.4 days | 0.2 nM | 0.18 nM | 17.7 | 0.25 nM | 0.28 nM | 13.3 µM/kg

— ChEMBL document CHEMBL1144992, “Unsymmetrical DNA cross-linking agents: combination of the CBI and PBD pharmacophores” (J Med Chem, 2003)
